# Hits are enriched below; roughly 2.9% of the tested compounds scored in any of these assays.
# FAS-TE inh: FAS thioesterase domain inhibitors, primary screen, biochemical, fluorescence intensity, uHTS. Fatty acid synthase (Homo sapiens), P49327. recombinant FAS-TE, OMFH fluorogenic substrate, fluorescence endpoint. inhibition, % at 15 µM. 360,000 tested, 0.67% active. AID 602261, 2012;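 active = compounds whose normalised, plate-corrected inhibition of enzyme fluorescence in the single-dose primary screen is 50% or more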;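 also: 0% = DMSO with enzyme and 100% = substrate without enzyme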
# CaV13 FRET inh: Primary screen for inhibitors of IQ motif and Ca2+-dependent inactivation inhibitor domain binding in CACNA1D, Förster resonance energy transfer in living cells, …; HEK cells, CFP/YFP FRET ICDI-IQ, plate reader, 10 min; percent FRET-ratio fall versus neutral wells; inhibition, % at 12.3 µM; 340,000 tested, 0.098% active; AID 743397;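 active = mean replicate inhibition of at least 30% and at least 1% of replicates passing that level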;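 also: 0% = median of the neutral control wells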
# Arrestin-AP2 inh: inhibitors of beta-arrestin/AP2 binding, primary screen, biochemical, GPCR trafficking, flow cytometry; beta-arrestin 1 C-terminal peptide binding to AP2 beta2-adaptin appendage (human); FITC-arrestin peptide / GST-AP2 beads; AP2 beta2 appendage carries R879A mutation; inhibition, % at 10 µM; 340,000 tested, 0.31% active;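 active = inhibition above a set limit, near 3 SD of compounds lacking own fluorescence, cut at about 54% in these data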;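 also: plate controls were DMSO wells for no effect and 5 µM unlabelled arrestin peptide for full effect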
#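 System: GST-tagged AP2 beta2-adaptin appendage (R879A) on 4 µm glutathione beads / Reagent: FITC-arrestin peptide, 50 nM / Detection: HyperCyt-sampled flow cytometry, FL1 channel, ex 488/em 535 nm / Timing: 12 min plus 1 h, RT / Buffer or medium: PBS plus Tween 20 (0.05%) and BSA (0.1%)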
# ADAM17 inh: ADAM17 inhibitors, primary screen, biochemical, QFRET; recombinant ADAM17, EDANS/DABCYL FRET peptide cleavage; inhibition, % at 6.95 µM; 370,000 tested, 0.83% active; AID 720648, 2013;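 active = inhibition above the mean of compounds lying between control limits plus 3 SD, set per campaign, cut at about 8.5% in these data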;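 also: 0% = DMSO-only wells as the low control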
# ADAM10 inh: human ADAM10 inhibitors, primary screen, biochemical, QFRET, HTS. Disintegrin and metalloproteinase domain-containing protein 10 (Homo sapiens), O14672. recombinant ADAM10, EDANS/DABCYL FRET peptide cleavage, 3 h. inhibition, % at 7 µM. 370,000 tested, 0.62% active. AID 720582, 2013;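 active = inhibition above a per-campaign cutoff equal to the mean of compounds falling between control-based bounds plus 3 SD, cut at about 20% in these data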;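 also: 0% = DMSO wells while the 100% control is not disclosed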
# CendR NRP1 mod: modulators of CendR peptide binding to NRP-1, primary screen, biochemical, fluorescence polarization, uHTS. Neuropilin-1 (Homo sapiens), O14786. FAM-RPARPAR peptide binding to NRP-1. inhibition, % at 25 µM. 360,000 tested, 0.85% active;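 active = inhibition or corrected inhibition above about 18%, plus a signal ratio from 0.5 to 1.5, limit read from the data, passing the limit was not always enough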
# Target sequence (O14786 whole entry, looked up): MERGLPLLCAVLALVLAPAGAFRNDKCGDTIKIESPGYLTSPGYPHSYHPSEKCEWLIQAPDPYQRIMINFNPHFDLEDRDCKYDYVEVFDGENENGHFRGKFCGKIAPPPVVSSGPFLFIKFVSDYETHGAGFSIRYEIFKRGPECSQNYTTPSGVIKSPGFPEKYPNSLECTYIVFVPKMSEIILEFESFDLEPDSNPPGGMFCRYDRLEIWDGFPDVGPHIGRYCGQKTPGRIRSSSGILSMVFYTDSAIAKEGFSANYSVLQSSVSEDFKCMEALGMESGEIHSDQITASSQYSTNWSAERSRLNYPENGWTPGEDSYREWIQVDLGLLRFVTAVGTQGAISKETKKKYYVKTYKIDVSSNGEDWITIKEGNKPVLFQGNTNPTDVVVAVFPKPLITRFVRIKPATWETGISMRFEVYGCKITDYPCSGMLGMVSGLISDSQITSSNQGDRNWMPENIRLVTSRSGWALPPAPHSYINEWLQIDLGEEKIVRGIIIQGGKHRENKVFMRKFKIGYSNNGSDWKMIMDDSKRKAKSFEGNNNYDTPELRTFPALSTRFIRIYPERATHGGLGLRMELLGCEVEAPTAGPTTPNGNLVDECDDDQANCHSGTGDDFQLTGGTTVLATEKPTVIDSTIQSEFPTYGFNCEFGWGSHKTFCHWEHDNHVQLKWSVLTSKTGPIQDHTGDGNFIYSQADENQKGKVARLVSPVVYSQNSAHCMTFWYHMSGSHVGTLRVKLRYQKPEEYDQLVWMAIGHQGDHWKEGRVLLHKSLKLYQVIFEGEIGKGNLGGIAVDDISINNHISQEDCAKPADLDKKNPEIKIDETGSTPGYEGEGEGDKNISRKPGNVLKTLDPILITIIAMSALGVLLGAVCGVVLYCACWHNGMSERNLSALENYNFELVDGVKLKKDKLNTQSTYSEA
# * = called active by the depositor; i = inactive; . = not tested or not shown.
SMILES,FAS-TE inh,CaV13 FRET inh,Arrestin-AP2 inh,ADAM17 inh,ADAM10 inh,CendR NRP1 mod
COc1ccc(Cl)cc1Nc1nc(NCCO)nc(N2CCCC2)n1,-7,.,49,-3,-1,7
O=C(N/N=C/C=C\c1cccc([N+](=O)[O-])c1)c1ccccn1,0,-5,5,1,3,28*
O=C(CCCN1C(=O)/C(=C/c2ccccc2Cl)SC1=S)NNC(=O)c1ccccc1,37,-3,18,-1,-4,-22
CC(O)(c1cccnc1)c1nc(/C=C/c2ccccc2)cs1 (stereo not given),-2,-5,.,-3,-2,26*
Cc1cc(C(=O)OCC(=O)Nc2cccc(S(=O)(=O)N(C)C)c2)c(C)o1,2,-1,2,-1,3,24*
COc1ccc([C@H]2CC(=O)C=C(c3ccccc3C(F)(F)F)C2)cc1,35,-5,25,2,5,29*
COc1ccccc1NC(=S)NCc1ccccn1,-5,5,.,4,2,-5
COc1ccc(C(O)c2nc(-c3cccc4cccnc34)cs2)cc1 (stereo not given),0,-5,.,-7,-20,-1
Cc1cc(N2CCN(C(=O)OC(C)(C)C)C[C@@H]2C)ccc1N1C[C@@H](C)O[C@@H](C)C1,.,-9,.,0,-4,.
O=C1CSCc2nc3ccccc3n21,-2,-9,9,-5,-13,1
NC(=O)c1ccc(C(F)(F)F)cn1,-2,-3,-1,-3,0,-2
CC(C)c1ccc(Nc2c([N+](=O)[O-])c(=O)n(C)c3ccccc23)cc1,27,-18,-15,-1,9,6
CCOC(=O)c1sc(=S)n(-c2ccc(OC)cc2)c1C,18,-18,-6,-3,7,0
CCCCn1nnnc1C1(C)CCC(=O)N1Cc1cccnc1 (stereo not given),-9,-10,.,-3,-18,-8
Cc1cc2c(cc1C)NC(c1nc3ccccc3[nH]1)C1=C(CC(C)(C)CC1=O)N2 (stereo not given),22,.,-12,-1,2,29*
COc1ccc2sc(-c3ccc(N(C)C)cc3)c(C#Cc3cncn3C)c2c1,22,3,-5,-383,i,5
O=c1ccc(/C=C/c2ccccc2)nn1Cc1ccc(F)cc1,37,16,-6,-32,-101,-6
CCCCC(=O)N(C)c1c(CC)nc2c(OCC(=O)N3CCOCC3)cccn12,-6,-4,.,-1,-17,0
Cc1ccc(CNC(=O)Cn2ccc(NC(=O)OCc3ccccc3)nc2=O)o1,-9,-6,6,-3,4,7
Cc1cc(C)cc(C(=O)NC(CC(N)=O)c2ccc(NCC3CC3)c([N+](=O)[O-])c2)c1 (stereo not given),-5,-6,-6,-5,0,-8
COc1ccc2c(c1)OC[C@H]1[C@H]2N2C(=O)CN(C)C(=O)[C@@]2(C)[C@H]1c1ccccc1,-7,-6,12,-6,-2,-10
COc1cc(/C=C/c2ccc3cccc([N+](=O)[O-])c3n2)ccc1OCC#N,53*,-16,3,7,11,-6
CC1(C)S[C@@H]2[C@H](NC(=O)COc3ccccc3)C(=O)N2C1C(=O)OCC1CCCCC1 (stereo not given in full),32,-10,3,4,9,25*
O=C(COC(=O)c1cc([N+](=O)[O-])ccc1N1CCOCC1)NC1CCS(=O)(=O)C1 (stereo not given),16,-7,-9,-3,-7,4
Cc1cc(F)ccc1S(=O)(=O)Nc1ccccc1C(=O)Nc1ncn[nH]1,9,.,2,-88,-276,19*
SMILES,FAS-TE inh,CaV13 FRET inh,Arrestin-AP2 inh,ADAM17 inh,ADAM10 inh,CendR NRP1 mod
COc1cc([N+](=O)[O-])cc(/C=N/NC(=O)C(C)Nc2cccc3ccccc23)c1O (stereo not given),8,-3,-33,-7,-30,32*
CCc1nc2ccc(C(=O)N3CCN(C(=O)c4ccco4)CC3)cn2c1N(C)C(=O)c1cccc(OC)c1,-11,-5,.,0,-4,-14
N#Cc1c2ccc(OCC(N)=O)cc2n2ccccc12,0,77*,0,-200,i,1
O=C(COc1ccc2c(-c3ccccc3)cc(=O)oc2c1)NC(Cc1c[nH]c2ccccc12)C(=O)O (stereo not given),9,-3,-1,-5,-13,-18
Cc1cc2cc(CNC(=O)Cc3ccc([N+](=O)[O-])cc3)ccc2n1C,1,-5,26,1,-2,30*
COc1cc(/C=N/N=C2/C(=O)Nc3ccccc32)cc(OC)c1O,-15,-7,-2,3,10,25*
Cc1cc(NC(=O)COC(=O)c2cc(S(=O)(=O)N(C)C)ccc2Cl)no1,-4,-2,0,-2,-8,29*
OCC[C@@H]1C[C@H](O)[C@@H](O)[C@]2(OCc3cc(C(F)(F)F)ccc32)O1,-5,.,.,7,-1,12
Cn1nc([N+](=O)[O-])c(C(C#N)c2nc3ccccc3n2C)c(Cl)c1=O (stereo not given),13,-8,4,-4,-12,28*
CC1(OC(=O)C2CCCC2)C(=O)C=C2C=C3CCCCN3C=C2C1=O (stereo not given),-7,.,18,.,.,32*
CN(C(=O)COC(=O)Cc1c(Cl)cccc1Cl)C1CCS(=O)(=O)C1 (stereo not given),-5,-5,-19,-3,-14,26*
O=C(CN1C(=O)NC2(CCCCCC2)C1=O)Nc1ccc(OC(F)(F)F)cc1,-2,-9,.,3,7,27*
CC(=O)Nc1ccc(CNc2nc(NC(C)C)nc3ccsc23)cc1,-6,-5,.,-7,-40,28*
CC(=O)Nc1ccc(C(=O)N2CCCCC2c2cc(C(=O)Nc3ccccc3Cl)no2)cc1 (stereo not given),2,-11,.,-3,-8,24*
COc1cc(C(=O)NCCCNc2nc3c(C)cc(C)cc3cc2C#N)cc(OC)c1OC,0,59*,23,-7,-20,0
COc1ccc(CN2CC[C@H]3C=CC[C@@H](C(=O)NCCc4ccccc4)[C@H]3C2=O)cc1OC,-12,-10,2,-5,-6,24*
CCCCOCC1CN(CCCC)S(=O)(=O)c2c(Oc3ccc(SC)c(C)c3)cccc2O1 (stereo not given),.,-8,.,-1,0,.
O=C(Cn1ccc([N+](=O)[O-])n1)N1CCCCCC1,-6,115*,3,-5,-8,1
CN1[C@@H](COCc2ccccc2)C=CS1(=O)=O,-10,-10,.,5,8,5
